Tests used:
HCT-116 [1] = assay: Induction of apoptosis in human HCT116 cells assessed as live cells at 0.1 uM after 48 hrs by Annexin V-FITC/propidium iodide staining based flow cytometry (reference value: 88.7%); format: functional
HCT-116 [2] = assay: Induction of apoptosis in human HCT116 cells assessed as necrotic cells at 0.1 uM after 48 hrs by Annexin V-FITC/propidium iodide staining based flow cytometry (reference value: 0.8%); format: functional
HCT-116 [3] = assay: Induction of apoptosis in human HCT116 cells assessed as live cells at 0.5 uM after 48 hrs by Annexin V-FITC/propidium iodide staining based flow cytometry (reference value: 88.7%); format: functional
HCT-116 [4] = assay: Induction of apoptosis in human HCT116 cells assessed as late apoptotic cells at 4 uM after 48 hrs by Annexin V-FITC/propidium iodide staining based flow cytometry (reference value: 6.7%); format: functional
HCT-116 [5] = assay: Induction of apoptosis in human HCT116 cells assessed as live cells at 16 uM after 48 hrs by Annexin V-FITC/propidium iodide staining based flow cytometry (reference value: 88.7%); format: functional
HCT-116 [6] = assay: Induction of apoptosis in human HCT116 cells after 48 hrs by Annexin V-FITC/propidium iodide staining based flow cytometry; format: functional, cell-based
Outline: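 HCT116 seeded at 2×10^5 cells/well, cultured 6 h, then treated 48 h at 0.1, 0.5, 1, 4, 8 or 16 µM; DMSO (0.1%) served as vehicle. Cells washed twice in cold PBS, resuspended in binding buffer with FITC Annexin V and PI for 15 min at RT in the dark, diluted, and run on flow cytometry within 1 h.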

[7] = Cell cycle arrest in human HCT116 cells assessed as S phase accumulation at 0.1 uM after 48 hrs by Annexin V-FITC/propidium iodide staining based flow cytometry (reference value: 28.43%); format: functional; conditions: HCT-116
HCT-116 [8] = assay: Induction of apoptosis in human HCT116 cells assessed as increase in intracellular reactive oxygen species at 0.17 to 8 uM by DCFH-DA probe-based flow cytometry; format: functional, cell-based; conditions: TDE = time-dependent effect
Outline: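 For the dose series, HCT116 cells were seeded at 5 × 10⁴ cells/well, grown 24 h, then exposed 3 h to DMSO or graded compound levels, with a Rosup positive group. Cells were washed with PBS and serum-free medium, loaded with DCFH-DA (1 μmol/L) in serum-free medium at 37 °C for 20 min, and ROS fluorescence was read by flow cytometry.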

HCT-116 [9] = assay: Induction of apoptosis in human HCT116 cells assessed as increase in intracellular reactive oxygen species at 2 to 3 hrs by DCFH-DA probe-based flow cytometry; format: functional, cell-based
[10] = Cytotoxicity against human L02 cells; format: toxicity, cell-based

For `CC(C)(C)OC(=O)/C=C1/C(=O)Nc2ccccc21`, which Activity (HCT-116 [1]) is on record?
Its Activity is 90.8%.

What about the Activity (HCT-116 [2]) of the same molecule?
The Activity was 0.6%.

What about the Activity (HCT-116 [3]) of the same molecule?
Its Activity is 89%.

What about the Activity (HCT-116 [4]) of the same molecule?
The Activity was 6.6%.

And the Activity (HCT-116 [5])?
Its Activity is 26.1%.

And the Activity (HCT-116 [6])?
Its Activity is “Dose-dependent effect”.

What about the Activity [7] of the same molecule?
The Activity was 32.9%.

What about the Activity (HCT-116 [8]) of the same molecule?
The Activity was “Tde”.

And the Activity (HCT-116 [9])?
The Activity was “Dose-dependent effect”.

And the IC50 [10]?
Its IC50 is 6.21 µM.

From ChEMBL document CHEMBL3877250, “Design, synthesis, and biological evaluation of (2E)-(2-oxo-1, 2-dihydro-3H-indol-3-ylidene)acetate derivatives as anti-proliferative agents through ROS-induced cell apoptosis” (Eur J Med Chem, 2016)
